ChEMBL document CHEMBL1143909, “Novel cholesterol biosynthesis inhibitors targeting human lanosterol 14alpha-demethylase (CYP51)” (Bioorg Med Chem, 2008)
The source made the active and inactive calls. No cut-off for these calls is given here.

Tests used:
[1] = target: T1, Lanosterol 14-alpha demethylase (Homo sapiens, UniProt Q16850); test: Binding affinity to human His-tagged CYP51 expressed in Escherichia coli
T1 sequence (Q16850 whole entry): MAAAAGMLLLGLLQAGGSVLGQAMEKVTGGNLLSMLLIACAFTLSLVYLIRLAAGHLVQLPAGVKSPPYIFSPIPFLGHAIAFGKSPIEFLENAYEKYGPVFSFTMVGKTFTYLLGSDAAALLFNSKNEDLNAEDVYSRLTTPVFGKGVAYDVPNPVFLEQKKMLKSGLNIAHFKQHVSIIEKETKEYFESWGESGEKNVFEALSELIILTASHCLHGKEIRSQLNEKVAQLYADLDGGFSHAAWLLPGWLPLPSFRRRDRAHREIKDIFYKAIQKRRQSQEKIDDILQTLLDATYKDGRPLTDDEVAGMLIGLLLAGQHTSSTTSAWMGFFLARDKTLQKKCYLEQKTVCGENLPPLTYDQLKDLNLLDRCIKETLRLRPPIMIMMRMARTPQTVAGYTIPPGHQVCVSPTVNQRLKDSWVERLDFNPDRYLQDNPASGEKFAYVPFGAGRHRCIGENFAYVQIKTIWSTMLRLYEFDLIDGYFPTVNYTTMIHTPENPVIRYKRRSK
Summary of the method: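 Purified His-tagged human CYP51 titrated with inhibitor at room temperature in 50 mM phosphate, 100 mM NaCl, 0.1 mM EDTA, 10% glycerol. Difference spectra recorded 350-500 nm; A412–A432 plotted against inhibitor concentration. Enzyme 0.5 or 2 µM, titration ranges 0.25-400 µM depending on compound. Apparent Kd from hyperbolic nonlinear fit of free inhibitor; three repeats per compound.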

HepG2 = test: Ex vivo inhibition of CYP51 mediated cholesterol biosynthesis in human HepG2 cells assessed as increase in lanosterol accumulation at 10 uM relative to control
[2] = target: T2, Delta(14)-sterol reductase TM7SF2 (Homo sapiens) (UniProt O76062); test: Inhibition of Delta-(14)-sterol reductase in human HepG2 cells assessed as accumulation of FF-MAS; format: cell-based
T2 sequence (whole entry): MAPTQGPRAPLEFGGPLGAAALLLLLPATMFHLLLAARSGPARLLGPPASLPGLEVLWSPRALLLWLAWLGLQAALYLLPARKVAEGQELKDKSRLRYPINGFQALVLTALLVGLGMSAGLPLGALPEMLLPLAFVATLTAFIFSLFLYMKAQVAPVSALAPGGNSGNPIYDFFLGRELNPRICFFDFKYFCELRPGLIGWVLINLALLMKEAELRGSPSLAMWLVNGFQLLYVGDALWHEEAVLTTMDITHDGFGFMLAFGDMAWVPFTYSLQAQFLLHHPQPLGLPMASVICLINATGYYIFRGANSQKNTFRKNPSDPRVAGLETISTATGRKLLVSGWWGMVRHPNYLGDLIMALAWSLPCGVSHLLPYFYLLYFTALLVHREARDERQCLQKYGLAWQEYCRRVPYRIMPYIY
Summary of the method: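 HepG2 cells grown 24 h at 37 °C, 5% CO2 in DMEM high with 5% calf serum, then 10 µM compound for 24 h. Fresh medium with [3H]acetate (40 µCi/ml) for 4 h. Sterols extracted from homogenate with ergosterol internal standard, separated by reversed-phase HPLC (100% acetonitrile, 40 °C) with radioactivity detection. Read as ratios to untreated cells: two experiments × two replicas, mean of 8 ratios ± SD.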

Kd [1] [µM] | Activity [2] | Compound | Activity (HepG2)
260 | – | Br.CCCN(CCc1cccnc1)CC(O)c1cccnc1 (centres undefined) | 1
27 | – | Br.CCCN(CCc1ccc(F)c(F)c1)CC(O)c1cccnc1 (centres undefined) | 1.9
0.4 | – | Br.CCCN(CCc1ccc(Cl)c(Cl)c1)CC(O)c1cccnc1 (centres undefined) | 6
29.2 | – | Br.CCCN(CCc1ccc(OC)c(OC)c1)CC(O)c1cccnc1 (centres undefined) | 1.8
– | Active | CCCN(CCc1cccnc1)CCc1cccc(F)c1 | –
0.34 | – | Br.CCCN(CCc1ccc2ccccc2c1)CC(O)c1cccnc1 (centres undefined) | 5

Compound | Kd [1] [µM] | Activity [2] | Activity (HepG2)
CC(=O)N1CCN(c2ccc(OC[C@H]3CO[C@](Cn4ccnc4)(c4ccc(Cl)cc4Cl)O3)cc2)CC1 [KETOCONAZOLE] | 0.11 | – | –
Br.CCCN(CCc1ccc(Cl)c(Cl)c1)CC(O)c1cc(C)ccn1 (centres undefined) | > 1000 | – | 1.2
